ChEMBL document CHEMBL1821687, “Discovery, synthesis, and biological evaluation of novel SMN protein modulators” (J Med Chem, 2011)

Columns and labels:
[1] = molecular target: Survival motor neuron protein (Homo sapiens) (UniProt Q16637); assay: Activation of SMN expressed in HEK293 cells assessed as rate of induction by SMN2-promotor driven luciferase reporter gene assay relative to basal level; format: cell-based; set-up: concentration or dose not given beside the values
Summary of the method: (§1)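 HEK-293 cells stably carrying the SMN2 reporter construct, kept in DMEM with 10% FCS, glutamax, pyruvate, pen/strep and 200 µg/mL hygromycin, and assayed without hygromycin. 2,000 cells/well were plated and adhered overnight at 37 °C, 5% CO2. Compounds were added as a 7-point titration, 50 µM to 25 nM final, in 0.46% DMSO, for 30–36 h. OneGlo luminescence was normalized to 4.5 mM sodium butyrate (100%) and DMSO (0%).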

[2] = test system: Brain; assay: Drug level in Swiss albino mouse brain at 30 mg/kg, po after 1 hr; format: ADME, organism-based; set-up: dose 30 mg/kg, route oral; details: in vivo
Summary of the method: (§2)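 Male Swiss Albino mice received a single 30 mg/kg oral gavage dose. Compound levels were measured in plasma and brain over time, and PK parameters were derived from the concentration–time data.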

[3] = test system: Plasma; assay: Tmax in plasma of Swiss albino mouse at 30 mg/kg, po; format: ADME, organism-based; set-up: dose 30 mg/kg, route oral; details: in vivo; summary of the method: as §2
[4] = test system: Brain; assay: Drug level in Swiss albino mouse brain at 30 mg/kg, po after 4 hrs; format: ADME, organism-based; set-up: dose 30 mg/kg, route oral; details: in vivo; summary of the method: as §2
[5] = test system: Brain; assay: Cmax in brain of Swiss albino mouse at 30 mg/kg, po; format: ADME, organism-based; set-up: dose 30 mg/kg, route oral; details: in vivo; summary of the method: as §2
[6] = Ratio of AUC in brain to AUC in plasma in Swiss albino mouse at 30 mg/kg, po; format: ADME, organism-based; set-up: dose 30 mg/kg, route oral; details: brain and plasma
Summary of the method: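 Single oral gavage dose of 30 mg/kg given to male Swiss Albino mice; compound concentrations measured in both plasma and brain, from which brain and plasma exposure parameters were derived; animals observed for behavioural disturbance throughout the study.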

[7] = test system: Plasma; assay: AUClast in plasma of Swiss albino mouse at 30 mg/kg, po; format: ADME, organism-based; set-up: time 0 - last, dose 30 mg/kg, route oral; details: in vivo; summary of the method: as §2
[8] = test system: Brain; assay: Drug level in Swiss albino mouse brain at 30 mg/kg, po after 8 hrs; format: ADME, organism-based; set-up: dose 30 mg/kg, route oral; details: in vivo; summary of the method: as §2
[9] = test system: Brain; assay: Drug level in Swiss albino mouse brain at 30 mg/kg, po after 12 hrs; format: ADME, organism-based; set-up: dose 30 mg/kg, route oral; details: in vivo; summary of the method: as §2
[10] = test system: Liver; assay: Half-life in mouse liver microsome at 1 uM; format: ADME; details: microsomes
[11] = test system: Plasma; assay: Free plasma concentration in Swiss albino mouse at 30 mg/kg, po after 8 hrs; format: ADME, organism-based; set-up: dose 30 mg/kg, route oral; details: in vivo
[12] = test system: Brain; assay: Drug level in Swiss albino mouse brain at 30 mg/kg, po after 0.083 hr; format: ADME, organism-based; set-up: dose 30 mg/kg, route oral; details: in vivo
[13] = test system: Brain; assay: Half-life in brain of Swiss albino mouse at 30 mg/kg, po; format: ADME, organism-based; set-up: dose 30 mg/kg, route oral; details: in vivo; summary of the method: as §2
[14] = molecular target: Survival motor neuron protein (Homo sapiens) (UniProt Q16637); assay: Activation of SMN expressed in HEK293 cells assessed as concentration required to reach 50% of maximum luciferase signal by SMN2-promotor driven luciferase reporter gene assay; format: cell-based; summary of the method: as §1
[15] = Plasma concentration in Swiss albino mouse at 30 mg/kg, po after 0.5 hrs; format: ADME, organism-based; set-up: dose 30 mg/kg, route oral; summary of the method: as §2
[16] = Plasma concentration in Swiss albino mouse at 30 mg/kg, po after 24 hrs; format: ADME, organism-based; set-up: dose 30 mg/kg, route oral; summary of the method: as §2
[17] = test system: Plasma; assay: AUC (infinity) in plasma of Swiss albino mouse at 30 mg/kg, po; format: ADME, organism-based; set-up: dose 30 mg/kg, route oral, time infinity; details: in vivo; summary of the method: as §2
[18] = molecular target: T1, Luciferin 4-monooxygenase (Luciola lateralis, UniProt Q01158); assay: Inhibition of fire fly luciferase; set-up: species or system Aquatica lateralis; details: read-out: IC50
T1 sequence (Q01158 whole entry): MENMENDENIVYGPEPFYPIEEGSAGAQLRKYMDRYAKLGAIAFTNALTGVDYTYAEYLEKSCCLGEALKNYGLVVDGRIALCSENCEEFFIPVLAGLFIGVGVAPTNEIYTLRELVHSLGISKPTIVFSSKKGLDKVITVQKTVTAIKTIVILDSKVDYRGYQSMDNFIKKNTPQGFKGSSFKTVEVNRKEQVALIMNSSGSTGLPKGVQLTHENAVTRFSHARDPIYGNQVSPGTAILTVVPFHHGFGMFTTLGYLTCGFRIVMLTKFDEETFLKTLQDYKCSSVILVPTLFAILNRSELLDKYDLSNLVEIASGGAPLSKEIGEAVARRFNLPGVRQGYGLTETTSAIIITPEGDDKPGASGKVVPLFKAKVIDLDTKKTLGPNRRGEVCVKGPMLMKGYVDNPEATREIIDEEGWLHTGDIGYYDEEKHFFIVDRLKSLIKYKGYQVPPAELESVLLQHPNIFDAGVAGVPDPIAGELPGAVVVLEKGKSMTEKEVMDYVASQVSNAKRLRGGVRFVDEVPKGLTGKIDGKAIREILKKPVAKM

[19] = test system: Plasma; assay: Free plasma concentration in Swiss albino mouse at 30 mg/kg, po after 0.083 hr; format: ADME, organism-based; set-up: dose 30 mg/kg, route oral; details: in vivo
[20] = test system: Brain; assay: AUClast in brain of Swiss albino mouse at 30 mg/kg, po; format: ADME, organism-based; set-up: time 0 - last, dose 30 mg/kg, route oral; details: in vivo; summary of the method: as §2
[21] = test system: Brain; assay: Tmax in brain of Swiss albino mouse at 30 mg/kg, po; format: ADME, organism-based; set-up: dose 30 mg/kg, route oral; details: in vivo; summary of the method: as §2
[22] = test system: Plasma; assay: Free plasma concentration in Swiss albino mouse at 30 mg/kg, po after 24 hrs; format: ADME, organism-based; set-up: dose 30 mg/kg, route oral; details: in vivo
[23] = test system: Brain; assay: Drug level in Swiss albino mouse brain at 30 mg/kg, po after 0.25 hr; format: ADME, organism-based; set-up: dose 30 mg/kg, route oral; details: in vivo; summary of the method: as §2
[24] = Plasma concentration in Swiss albino mouse at 30 mg/kg, po after 0.083 hrs; format: ADME, organism-based; set-up: dose 30 mg/kg, route oral
[25] = test system: Plasma; assay: Free plasma concentration in Swiss albino mouse at 30 mg/kg, po after 0.5 hr; format: ADME, organism-based; set-up: dose 30 mg/kg, route oral; details: in vivo
[26] = Plasma protein binding in Swiss albino mouse at 30 mg/kg, po; format: ADME, organism-based; set-up: dose 30 mg/kg, route oral; details: read-out: PPB (converted)
[27] = test system: Plasma; assay: Free plasma concentration in Swiss albino mouse at 30 mg/kg, po after 4 hrs; format: ADME, organism-based; set-up: dose 30 mg/kg, route oral; details: in vivo
[28] = Plasma concentration in Swiss albino mouse at 30 mg/kg, po after 1 hr; format: ADME, organism-based; set-up: dose 30 mg/kg, route oral; summary of the method: as §2
[29] = test system: Plasma; assay: Free plasma concentration in Swiss albino mouse at 30 mg/kg, po after 0.25 hr; format: ADME, organism-based; set-up: dose 30 mg/kg, route oral; details: in vivo
[30] = test system: Brain; assay: Drug level in Swiss albino mouse brain at 30 mg/kg, po after 0.5 hr; format: ADME, organism-based; set-up: dose 30 mg/kg, route oral; details: in vivo; summary of the method: as §2
[31] = Plasma concentration in Swiss albino mouse at 30 mg/kg, po after 0.25 hrs; format: ADME, organism-based; set-up: dose 30 mg/kg, route oral; summary of the method: as §2
[32] = test system: Plasma; assay: Half-life in plasma of Swiss albino mouse at 30 mg/kg, po; format: ADME, organism-based; set-up: dose 30 mg/kg, route oral; details: in vivo; summary of the method: as §2
[33] = Plasma concentration in Swiss albino mouse at 30 mg/kg, po after 8 hrs; format: ADME, organism-based; set-up: dose 30 mg/kg, route oral; summary of the method: as §2
[34] = test system: Brain; assay: Drug level in Swiss albino mouse brain at 30 mg/kg, po after 2 hrs; format: ADME, organism-based; set-up: dose 30 mg/kg, route oral; details: in vivo; summary of the method: as §2
[35] = test system: Plasma; assay: Cmax in plasma of Swiss albino mouse at 30 mg/kg, po; format: ADME, organism-based; set-up: dose 30 mg/kg, route oral; details: in vivo; summary of the method: as §2
[36] = molecular target: Survival motor neuron protein (Homo sapiens) (UniProt Q16637); assay: Activation of SMN in human fibroblast cells obtained from type 1 SMA patients assessed as protein punctuate bodies per 100 nuclei at 37 to 1000 nM relative to control; format: cell-based
[37] = test system: Plasma; assay: Free plasma concentration in Swiss albino mouse at 30 mg/kg, po after 1 hr; format: ADME, organism-based; set-up: dose 30 mg/kg, route oral; details: in vivo
[38] = test system: Caco-2; assay: Apparent permeability from basolateral side to apical side of human Caco2 cells at 10 uM; format: ADME, cell-based; details: caco-2, 10 µM
[39] = Plasma concentration in Swiss albino mouse at 30 mg/kg, po after 2 hrs; format: ADME, organism-based; set-up: dose 30 mg/kg, route oral; summary of the method: as §2
[40] = test system: Plasma; assay: Free plasma concentration in Swiss albino mouse at 30 mg/kg, po after 12 hrs; format: ADME, organism-based; set-up: dose 30 mg/kg, route oral; details: in vivo
[41] = test system: Brain; assay: AUC (infinity) in brain of Swiss albino mouse at 30 mg/kg, po; format: ADME, organism-based; set-up: time infinity, dose 30 mg/kg, route oral; details: in vivo; summary of the method: as §2
[42] = test system: Plasma; assay: Free plasma concentration in Swiss albino mouse at 30 mg/kg, po after 2 hrs; format: ADME, organism-based; set-up: dose 30 mg/kg, route oral; details: in vivo
[43] = Plasma concentration in Swiss albino mouse at 30 mg/kg, po after 4 hrs; format: ADME, organism-based; set-up: dose 30 mg/kg, route oral; summary of the method: as §2
[44] = Plasma concentration in Swiss albino mouse at 30 mg/kg, po after 12 hrs; format: ADME, organism-based; set-up: dose 30 mg/kg, route oral; summary of the method: as §2
[45] = test system: Caco-2; assay: Apparent permeability from apical side to basolateral side of human Caco2 cells at 10 uM; format: ADME, cell-based; details: caco-2, 10 µM
[46] = test system: Brain; assay: Drug level in Swiss albino mouse brain at 30 mg/kg, po after 24 hrs; format: ADME, organism-based; set-up: dose 30 mg/kg, route oral; details: in vivo; summary of the method: as §2

Sequence of Survival motor neuron protein (Homo sapiens) (Q16637 whole entry): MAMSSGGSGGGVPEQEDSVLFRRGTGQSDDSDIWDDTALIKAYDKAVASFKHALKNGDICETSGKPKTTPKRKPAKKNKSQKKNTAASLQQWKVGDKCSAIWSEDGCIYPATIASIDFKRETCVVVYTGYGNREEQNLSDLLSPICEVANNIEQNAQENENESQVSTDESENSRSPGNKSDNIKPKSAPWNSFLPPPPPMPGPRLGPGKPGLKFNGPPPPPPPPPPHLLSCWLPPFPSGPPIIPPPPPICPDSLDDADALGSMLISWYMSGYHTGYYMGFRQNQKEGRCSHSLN

O=C(O)C1CCN(c2ncc(-c3ccc4c(c3)OCCCO4)s2)CC1
Activity [1]: 325% | Drug uptake [2]: 0.59 µmol/kg | Tmax [3]: 4.98 min | Drug uptake [4]: 0.36 µmol/kg | Cmax [5]: 1.23 µmol/kg | Kp [6]: 0.028 | AUClast [7]: 77.768 µg·h/mL | Drug uptake [8]: 0.32 µmol/kg | Drug uptake [9]: 0.13 µmol/kg | t1/2 [10]: > 1 h | Cp(f) [11]: 0.64 µM | Drug uptake [12]: 0.48 µmol/kg | t1/2 [13]: 13.69 h | Activity [14]: 0.012 µM | concentration at 0.5 h [15]: 41.1 µM | concentration at 24 h [16]: 4.36 µM | AUC [17]: 103.094 µg·h/mL | IC50 [18]: 5 nM | Cp(f) [19]: 2.26 µM | AUClast [20]: 2.167 µg·h/mL | Tmax [21]: 0.25 h | Cp(f) [22]: 0.22 µM | Drug uptake [23]: 1.23 µmol/kg | concentration at 0.083 h [24]: 44.4 µM | Cp(f) [25]: 2.1 µM | fraction unbound [26]: 0.051 | Cp(f) [27]: 0.55 µM | concentration at 1 h [28]: 21 µM | Cp(f) [29]: 2.13 µM | Drug uptake [30]: 1.14 µmol/kg | concentration at 0.25 h [31]: 41.7 µM | t1/2 [32]: 11.18 h | concentration at 8 h [33]: 12.6 µM | Drug uptake [34]: 0.43 µmol/kg | Cmax [35]: 44.4 µM | Activity [36]: 80% | Cp(f) [37]: 1.07 µM | Papp [38]: 441 nm/s | concentration at 2 h [39]: 16.6 µM | Cp(f) [40]: 0.23 µM | AUC [41]: 3.115 µg·h/mL | Cp(f) [42]: 0.85 µM | concentration at 4 h [43]: 10.8 µM | concentration at 12 h [44]: 4.57 µM | Papp [45]: 338 nm/s | Drug uptake [46]: 0.13 µmol/kg
